Experimental data published in ChEMBL document CHEMBL4622973, “Discovery of Potent Small-Molecule SIRT6 Activators: Structure-Activity Relationship and Anti-Pancreatic Ductal Adenocarcinoma Activity” (J Med Chem, 2020).
Calls of active or inactive are those of the source. No cut-off for these calls is given here.

Key:
[1] = test system: MIA PaCa-2; test: Inhibition of cell migration of human MIAPaCa2 cells at 10 umol/L incubated for 24 hrs by inverted microscopy relative to control; type: functional; conditions: MIA PaCa-2, 24 h
In short: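 PDAC cells are grown to a confluent monolayer at 37 °C in 5% CO2. The monolayer is scratched with a 200 μL pipette tip to make a gap of constant width, then washed with PBS. Cells are exposed to a range of compound concentrations. They are imaged by inverted microscope after 24 h. Migrated cells are counted by hand, and inhibition is expressed relative to untreated wells (100%).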

[2] = target: NAD-dependent protein deacylase sirtuin-5, mitochondrial (Homo sapiens, UniProt Q9NXA8); test: Inhibition of SIRT5 (unknown origin) by FDL assay
Chain of NAD-dependent protein deacylase sirtuin-5, mitochondrial (Q9NXA8 whole entry): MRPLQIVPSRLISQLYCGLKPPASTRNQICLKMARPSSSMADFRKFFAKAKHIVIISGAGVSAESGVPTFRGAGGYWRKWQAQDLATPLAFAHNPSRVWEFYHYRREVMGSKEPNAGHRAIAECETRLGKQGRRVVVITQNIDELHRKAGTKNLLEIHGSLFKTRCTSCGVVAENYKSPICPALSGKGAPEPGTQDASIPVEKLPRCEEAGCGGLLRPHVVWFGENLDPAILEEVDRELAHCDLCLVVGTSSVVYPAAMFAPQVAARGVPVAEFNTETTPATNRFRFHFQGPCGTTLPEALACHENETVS
In short: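 SIRT3 and SIRT5 tested by an outsourced FDL fluorogenic deacetylase assay, each from a different contract provider. The IC50 was determined for each enzyme, with concentrations going up to 200 μM.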

[3] = target: Histone deacetylase 9 (Homo sapiens, UniProt Q9UKV0); test: Inhibition of HDAC9 (unknown origin) by FDL assay
Chain of Histone deacetylase 9 (Q9UKV0 whole entry): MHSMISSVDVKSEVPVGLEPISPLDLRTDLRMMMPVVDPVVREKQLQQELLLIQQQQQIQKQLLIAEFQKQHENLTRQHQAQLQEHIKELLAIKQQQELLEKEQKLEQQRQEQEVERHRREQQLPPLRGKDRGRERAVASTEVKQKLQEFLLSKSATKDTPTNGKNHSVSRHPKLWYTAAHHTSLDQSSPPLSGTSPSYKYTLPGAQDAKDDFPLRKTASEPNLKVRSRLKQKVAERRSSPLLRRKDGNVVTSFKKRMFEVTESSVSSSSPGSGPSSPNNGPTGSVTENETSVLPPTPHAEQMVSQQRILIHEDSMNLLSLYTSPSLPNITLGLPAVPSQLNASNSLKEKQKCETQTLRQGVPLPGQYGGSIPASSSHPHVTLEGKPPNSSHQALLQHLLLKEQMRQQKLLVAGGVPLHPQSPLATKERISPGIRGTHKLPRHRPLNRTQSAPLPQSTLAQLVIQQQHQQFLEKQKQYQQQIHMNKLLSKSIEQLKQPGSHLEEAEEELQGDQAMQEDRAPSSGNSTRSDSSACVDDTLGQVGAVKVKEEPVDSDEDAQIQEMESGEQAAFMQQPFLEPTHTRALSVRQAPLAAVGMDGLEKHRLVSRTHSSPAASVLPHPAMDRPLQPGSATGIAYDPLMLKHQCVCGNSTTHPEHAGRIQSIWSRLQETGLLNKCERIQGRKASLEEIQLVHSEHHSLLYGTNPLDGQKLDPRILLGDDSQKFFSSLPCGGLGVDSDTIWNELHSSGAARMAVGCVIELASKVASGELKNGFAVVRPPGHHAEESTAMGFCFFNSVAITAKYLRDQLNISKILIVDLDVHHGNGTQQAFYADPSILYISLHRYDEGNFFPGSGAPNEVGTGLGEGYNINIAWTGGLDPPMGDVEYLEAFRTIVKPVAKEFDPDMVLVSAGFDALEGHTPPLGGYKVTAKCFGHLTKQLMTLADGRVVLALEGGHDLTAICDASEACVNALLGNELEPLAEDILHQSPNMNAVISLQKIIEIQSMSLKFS
In short: (§1)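 Selectivity testing by FDL assay at concentrations up to 200 µM. SIRT1-2 assays run by an outside contract provider. Values reported as IC50.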

[4] = target: T1, NAD-dependent protein deacylase sirtuin-6 (Homo sapiens, UniProt Q8N6T7); test: Binding affinity to N-terminal his-tagged human SIRT6 expressed in Escherichia coli M15 [pREP4] by ITC assay
T1 sequence (Q8N6T7 whole entry): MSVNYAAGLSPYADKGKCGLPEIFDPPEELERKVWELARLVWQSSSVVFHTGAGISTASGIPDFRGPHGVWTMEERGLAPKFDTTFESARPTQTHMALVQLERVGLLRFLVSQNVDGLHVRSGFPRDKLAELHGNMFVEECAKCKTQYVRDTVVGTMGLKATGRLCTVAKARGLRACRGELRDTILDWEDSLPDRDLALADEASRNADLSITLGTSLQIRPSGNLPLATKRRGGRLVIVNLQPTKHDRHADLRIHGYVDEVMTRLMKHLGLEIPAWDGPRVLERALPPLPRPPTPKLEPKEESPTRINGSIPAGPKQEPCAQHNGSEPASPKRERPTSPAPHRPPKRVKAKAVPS
In short: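 ITC at 25 °C in 20 mM HEPES pH 7.5, 100 mM NaCl, 2 mM DTT. SIRT6 (400 µM) injected into a cell holding activator (80 µM). Kd derived from the binding isotherm.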

[5] = target: T1, NAD-dependent protein deacylase sirtuin-6; test: […] in human BxPC3 cells assessed as reduction in H3K56ac levels incubated for 72 hrs by Western blot analysis; type: cell-based; conditions: BXPC-3
In short: (§2)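 Cells incubated 72 h with various compound concentrations; whole-cell RIPA lysates with protease inhibitors, BCA-normalised, separated on 12% SDS-PAGE, transferred to PVDF, blocked in 5% milk or BSA. Probed 10 h at 4 °C with antibodies to SIRT6, acetyl-H3K9/K18/K56, total H3, Lin28b, Myc, IGF2BP3, β-actin; HRP secondary, chemiluminescent detection.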

[6] = test system: BXPC-3; test: Antiproliferative activity against human BxPC3 cells at 3.3 to 10 uM incubated for 24 hrs by EdU incorporation assay; type: functional, cell-based
In short: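 Cells seeded per well at 8000 (BXPC-3) or 4600 (PANC-1), then treated with a concentration series for 24 h. EdU incorporation detected with an EdU-Apollo kit, with Hoechst counterstain. EdU-positive cells counted by high-content imaging across 10 fields.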

[7] = test system: PANC-1; test: Induction of cell cycle arrest in human PANC1 cells assessed as increase in accumulation at G2 phase incubated for 48 hrs by propidium iodide staining based flow cytometry; type: functional
In short: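 PANC-1 and BXPC-3 cells in 6-well plates treated with a concentration series for 48 h. Stained with 50 µg/mL propidium iodide for 30 min in the dark. DNA content analysed by flow cytometry for cell-cycle phase distribution.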

[8] = test system: BXPC-3; test: Antiproliferative activity against human BxPC3 cells assessed as reduction in cell viability incubated for 72 hrs by MTT assay; type: functional, cell-based
In short: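 PDAC cells grown in DMEM or RPMI1640 with 10% FBS and penicillin/streptomycin at 37 °C, 5% CO2. Plated in triplicate, then treated with a concentration series for 72 h. Viability read by MTT. IC50 calculated from dose-response curves.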

[9] = target: T1, NAD-dependent protein deacylase sirtuin-6; test: […] in human BxPC3 cells assessed as reduction in IGF2BP3 expression levels at 25 uM incubated for 72 hrs by Western blot analysis; type: cell-based; conditions: BXPC-3; in short: as §2
[10] = AUC (0 to t) in Sprague-Dawley rat at 10 mg/kg, po after 0.083 to 24 hrs by LC-MS/MS analysis; type: ADME, organism-based; conditions: in vivo
In short: (§3)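 Male Sprague-Dawley rats, 6-8 weeks old. Dosing solution of 10 (PO) or 2 (IV) mg/mL in 5% DMSO, 10% Solutol and 85% saline, pH 7. Blood taken by cardiac puncture at 0.083–24 h (PO) or 0.25–24 h (IV). Plasma levels measured by LC-MS/MS. Values are mean ± SD, n = 3.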

[11] = target: Polyamine deacetylase HDAC10 (Homo sapiens, UniProt Q969S8); test: Inhibition of HDAC10 (unknown origin) by FDL assay; in short: as §1
Chain of Polyamine deacetylase HDAC10 (Q969S8 whole entry): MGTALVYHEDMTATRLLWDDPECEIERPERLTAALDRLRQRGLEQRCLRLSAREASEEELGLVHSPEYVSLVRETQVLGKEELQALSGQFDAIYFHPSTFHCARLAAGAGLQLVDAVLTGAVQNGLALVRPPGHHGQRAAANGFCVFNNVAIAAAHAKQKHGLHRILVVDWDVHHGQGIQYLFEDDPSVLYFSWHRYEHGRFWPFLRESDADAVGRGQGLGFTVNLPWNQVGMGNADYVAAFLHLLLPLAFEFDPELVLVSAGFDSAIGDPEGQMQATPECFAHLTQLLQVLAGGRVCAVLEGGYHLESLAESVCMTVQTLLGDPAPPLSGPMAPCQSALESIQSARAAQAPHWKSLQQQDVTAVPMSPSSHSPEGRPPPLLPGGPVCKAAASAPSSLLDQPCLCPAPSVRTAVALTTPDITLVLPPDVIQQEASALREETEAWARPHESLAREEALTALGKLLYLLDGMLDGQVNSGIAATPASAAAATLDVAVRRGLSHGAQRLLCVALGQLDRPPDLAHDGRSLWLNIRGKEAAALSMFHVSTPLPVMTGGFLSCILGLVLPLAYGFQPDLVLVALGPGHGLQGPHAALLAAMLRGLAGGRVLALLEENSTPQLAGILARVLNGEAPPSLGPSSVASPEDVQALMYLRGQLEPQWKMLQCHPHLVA

[12] = Cmax in Sprague-Dawley rat at 2 mg/kg, iv after 0.25 to 24 hrs by LC-MS/MS analysis; type: ADME, organism-based; set-up: dose 2 mg/kg, route intravenous; conditions: in vivo; in short: as §3
[13] = target: T1, NAD-dependent protein deacylase sirtuin-6; test: Binding affinity to N-terminal his-tagged human SIRT6 expressed in Escherichia coli M15 [pREP4] by SPR assay
[14] = target: Histone deacetylase 8 (Homo sapiens, UniProt Q9BY41); test: Inhibition of HDAC8 (unknown origin) by FDL assay; in short: as §1
Chain of Histone deacetylase 8 (Q9BY41 whole entry): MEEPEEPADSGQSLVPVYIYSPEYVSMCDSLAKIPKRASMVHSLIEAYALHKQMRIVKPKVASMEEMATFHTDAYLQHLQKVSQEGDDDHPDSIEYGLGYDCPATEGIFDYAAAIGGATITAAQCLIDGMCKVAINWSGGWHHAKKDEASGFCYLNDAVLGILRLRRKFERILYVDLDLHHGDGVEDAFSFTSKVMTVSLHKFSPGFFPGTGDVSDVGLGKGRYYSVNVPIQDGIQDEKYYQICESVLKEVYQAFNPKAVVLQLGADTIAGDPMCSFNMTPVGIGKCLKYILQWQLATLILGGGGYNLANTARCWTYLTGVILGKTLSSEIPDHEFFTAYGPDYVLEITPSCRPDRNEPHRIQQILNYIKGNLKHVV

[15] = target: NAD-dependent protein deacetylase sirtuin-1 (Homo sapiens, UniProt Q96EB6); test: Inhibition of SIRT1 (unknown origin) by FDL assay; in short: as §1
Chain of NAD-dependent protein deacetylase sirtuin-1 (Q96EB6 whole entry): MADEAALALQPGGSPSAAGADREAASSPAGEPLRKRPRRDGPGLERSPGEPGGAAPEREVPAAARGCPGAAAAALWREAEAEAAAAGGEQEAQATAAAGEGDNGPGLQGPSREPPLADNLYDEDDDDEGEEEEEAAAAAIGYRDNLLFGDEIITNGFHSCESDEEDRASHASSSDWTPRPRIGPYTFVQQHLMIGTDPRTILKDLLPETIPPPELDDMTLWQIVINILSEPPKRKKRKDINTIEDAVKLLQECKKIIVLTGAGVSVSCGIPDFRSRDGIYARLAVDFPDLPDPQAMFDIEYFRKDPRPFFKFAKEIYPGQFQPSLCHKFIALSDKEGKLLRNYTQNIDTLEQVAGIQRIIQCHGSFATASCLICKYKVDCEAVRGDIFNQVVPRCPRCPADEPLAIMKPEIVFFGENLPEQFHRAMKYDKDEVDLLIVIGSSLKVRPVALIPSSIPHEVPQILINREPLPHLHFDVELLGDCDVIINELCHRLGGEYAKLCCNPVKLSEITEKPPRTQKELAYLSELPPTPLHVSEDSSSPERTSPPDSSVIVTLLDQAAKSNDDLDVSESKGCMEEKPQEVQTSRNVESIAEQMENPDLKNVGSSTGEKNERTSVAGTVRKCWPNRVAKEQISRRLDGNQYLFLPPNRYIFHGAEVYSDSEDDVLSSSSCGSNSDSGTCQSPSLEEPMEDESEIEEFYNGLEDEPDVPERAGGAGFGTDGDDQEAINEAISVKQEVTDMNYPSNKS

[16] = target: Histone deacetylase 4 (Homo sapiens, UniProt P56524); test: Inhibition of HDAC4 (unknown origin) by FDL assay; in short: as §1
Chain of Histone deacetylase 4 (P56524 whole entry): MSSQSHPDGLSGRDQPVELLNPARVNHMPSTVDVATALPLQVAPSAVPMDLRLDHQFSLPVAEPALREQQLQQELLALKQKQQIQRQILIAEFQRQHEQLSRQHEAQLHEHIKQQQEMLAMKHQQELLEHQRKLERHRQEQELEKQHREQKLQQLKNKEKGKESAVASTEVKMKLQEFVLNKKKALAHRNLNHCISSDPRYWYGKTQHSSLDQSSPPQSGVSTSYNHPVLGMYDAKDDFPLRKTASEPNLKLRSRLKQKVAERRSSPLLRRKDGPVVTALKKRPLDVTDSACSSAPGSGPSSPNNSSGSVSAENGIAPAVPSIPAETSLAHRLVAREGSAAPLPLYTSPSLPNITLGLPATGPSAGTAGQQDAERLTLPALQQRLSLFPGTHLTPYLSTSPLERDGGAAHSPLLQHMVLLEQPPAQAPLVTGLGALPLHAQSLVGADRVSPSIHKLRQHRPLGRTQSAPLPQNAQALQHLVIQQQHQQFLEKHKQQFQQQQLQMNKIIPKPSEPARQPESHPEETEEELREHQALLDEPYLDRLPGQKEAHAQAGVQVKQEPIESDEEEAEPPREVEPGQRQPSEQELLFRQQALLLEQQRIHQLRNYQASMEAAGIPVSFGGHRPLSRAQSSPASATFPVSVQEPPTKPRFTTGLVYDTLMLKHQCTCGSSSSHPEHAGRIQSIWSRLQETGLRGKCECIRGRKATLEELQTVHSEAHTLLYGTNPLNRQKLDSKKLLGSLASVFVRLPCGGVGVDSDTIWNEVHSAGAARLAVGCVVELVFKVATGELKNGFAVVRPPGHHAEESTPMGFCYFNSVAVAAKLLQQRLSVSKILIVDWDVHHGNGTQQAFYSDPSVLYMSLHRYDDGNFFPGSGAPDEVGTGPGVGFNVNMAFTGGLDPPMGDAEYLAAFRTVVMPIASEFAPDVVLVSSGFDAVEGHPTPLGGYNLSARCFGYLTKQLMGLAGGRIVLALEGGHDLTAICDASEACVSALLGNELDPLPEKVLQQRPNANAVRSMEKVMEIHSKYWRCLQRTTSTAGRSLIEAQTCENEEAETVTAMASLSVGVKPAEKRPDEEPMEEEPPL

[17] = test system: PANC-1; test: Antitumor activity against human PANC1 cells xenografted in BALB/c nude mouse assessed as inhibition of tumor cell proliferation by measuring reduction in Ki67+ cells at 150 mg/kg/day, po for 30 days by IHC analysis; type: functional, organism-based
In short: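 PANC-1 subcutaneous xenografts in female BALB/c nude mice dosed orally for 30 days. Tumor tissue taken and stained by immunohistochemistry for Ki-67-positive cells, compared with vehicle.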

[18] = target: T1, NAD-dependent protein deacylase sirtuin-6; test: Binding affinity to SIRT6 in human BxPC3 cells assessed as protection of SIRT6 protein from temperature-dependent degradation at 25 uM incubated for 72 hrs by CETSA; type: cell-based; conditions: BXPC-3
In short: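 Cells treated with compound (25 μM) or DMSO for 72 h, washed, resuspended in PBS with protease inhibitor cocktail, split into aliquots heated 3 min at a temperature gradient. Lysed by three freeze–thaw cycles, centrifuged at 4 °C for 15 min; soluble SIRT6 in supernatant detected by western blot. Triplicate.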

[19] = AUC (0 to infinity) in Sprague-Dawley rat at 2 mg/kg, iv after 0.25 to 24 hrs by LC-MS/MS analysis; type: ADME, organism-based; set-up: dose 2 mg/kg, route intravenous, time infinity; conditions: in vivo; in short: as §3
[20] = Clearance in Sprague-Dawley rat at 2 mg/kg, iv after 0.25 to 24 hrs by LC-MS/MS analysis; type: ADME, organism-based; conditions: in vivo; in short: as §3
[21] = Tmax in Sprague-Dawley rat at 2 mg/kg, iv after 0.25 to 24 hrs by LC-MS/MS analysis; type: ADME, organism-based; conditions: in vivo
In short: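 Male Sprague-Dawley rats, 6–8 weeks old, received a single dose of 10 mg/kg p.o. or 2 mg/kg i.v. The vehicle was 5% DMSO, 10% Solutol and 85% saline at pH 7. Blood was taken by cardiac puncture at 0.083–24 h (p.o.) or 0.25–24 h (i.v.), and plasma was measured by LC-MS/MS. Values are mean ± SD, n = 3.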

O=C(NC(c1ccccc1)c1ccccc1)c1cc(-c2cc3ccccc3o2)nc2ccccc12
inhibition at 10 µM [1]: 57.2% | IC50 [2]: > 200 µM | IC50 [3]: > 200 µM | Kd [4]: 8.85 µM | inhibition [5]: Dose-dependent effect | Activity [6]: Active | Activity [7]: Dose-dependent effect | Activity [8]: Dose-dependent effect | IC50 ([8]; BXPC-3, 72 h): 8.27 µM | inhibition [9]: Active | AUCt [10]: 704.67 ng·mL·h | IC50 [11]: > 200 µM | Cmax [12]: 5120 ng/mL | Kd [13]: 5.52 µM | IC50 [14]: > 200 µM | IC50 [15]: 171 µM | IC50 [16]: > 200 µM | Activity [17]: Active | Activity [18]: Active | AUC [19]: 3381.49 ng·mL·h | CL [20]: 10 mL/min/kg | Tmax [21]: 4.8 min
